Here are results for ten molecules from ChEMBL document CHEMBL4270616, “Asymmetrical meta-methoxylated diarylpentanoids: Rational design, synthesis and anti-cancer evaluation in-vitro” (Eur J Med Chem, 2018).

Experiment [1] relates to SW-620. Kind of experiment: Cytotoxicity against human SW620 cells assessed as inhibition of cell proliferation at 20 uM after 72 hrs by MTT assay relative to control. Type of experiment: functional. Particulars: SW-620, 72 h. The method, boiled down:
(§1)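 Single-concentration screen at 20 μM with 72 h exposure in DMEM with 10% FBS, final DMSO 0.1%. Read-out was MTT (5 mg/mL, 4 h, 37°C), DMSO solubilisation and absorbance at 570 nm, expressed as percent inhibition. Lines reaching a threshold percentage went on to IC50 determination.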
For orientation: Formazan colour is commonly taken as a measure of viable cells.

Experiment [2] can be described thus: Cytotoxicity against human EJ28 cells after 72 hrs by MTT assay. Type of experiment: functional, cell-based. To be noted: EJ-28, 72 h. The method, boiled down:
(§2)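 Tumour lines kept in DMEM with 10% FBS and 1% penicillin/streptomycin at 37°C, 5% CO2. Seeded at 1500-5000 cells/well by doubling time and size, 24 h, then compound in DMSO-containing medium (final DMSO 0.1%) for 72 h. MTT (5 mg/mL) 4 h at 37°C, DMSO solubilisation, absorbance at 570 nm.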

Experiment [3] concerns SW-620. Kind of experiment: Cytotoxicity against human SW620 cells after 72 hrs by MTT assay. Type of experiment: functional, cell-based. Particulars: SW-620, 72 h. The method, boiled down: as §2
Experiment [4] deals with MCF7. Put plainly: Cytotoxicity against human MCF7 cells assessed as inhibition of cell proliferation at 20 uM after 72 hrs by MTT assay relative to control. Particulars: MCF7, 72 h. Type of experiment: functional. The method, boiled down:
as §1

The test system of a further experiment is NHDF. Put plainly: Cytotoxicity against NHDF after 72 hrs by MTT assay. Type of experiment: cell-based. Particulars: Homo sapiens. The essentials:
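NHDF grown in DMEM with 5% FBS at 37°C, 5% CO2. Seeded at 1500-5000 cells/well, 24 h, then compound added in DMSO-containing medium (final DMSO 0.1%) for 72 h. MTT (5 mg/mL in medium) added for 4 h at 37°C, formazan dissolved in DMSO, absorbance read at 570 nm.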

For experiment [5], the system named is MCF7. Kind of experiment: Cytotoxicity against human MCF7 cells after 72 hrs by MTT assay. Type of experiment: functional, cell-based. To be noted: MCF7, 72 h. The essentials: as §2
Experiment [6] deals with HT-1080. Put plainly: Cytotoxicity against human HT1080 cells after 72 hrs by MTT assay. To be noted: HT-1080, 72 h. Type of experiment: functional, cell-based. The essentials:
as §2

Experiment [7] relates to HT-1080. Kind of experiment: Cytotoxicity against human HT1080 cells assessed as inhibition of cell proliferation at 20 uM after 72 hrs by MTT assay relative to control. The format is functional. To be noted: HT-1080, 72 h. The essentials: as §1
For experiment [8], the system named is A549. Kind of experiment: Cytotoxicity against human A549 cells assessed as inhibition of cell proliferation at 20 uM after 72 hrs by MTT assay relative to control. The format is functional. Particulars: A549, 72 h. The essentials:
as §1

Experiment [9] can be described thus: Cytotoxicity against human EJ28 cells assessed as inhibition of cell proliferation at 20 uM after 72 hrs by MTT assay relative to control. Type of experiment: functional. To be noted: EJ-28, 72 h. The method, boiled down:
as §1

Experiment [10] deals with A549. Put plainly: Cytotoxicity against human A549 cells after 72 hrs by MTT assay. Type of experiment: functional, cell-based. Particulars: A549, 72 h. The method, boiled down:
as §2

Consider `COc1cccc(/C=C2\CCC/C(=C\c3cccc(OC)c3OC)C2=O)c1`, for which the inhibition at 20 µM (with SW-620 [1]; in the experiment on MCF7 [4]; in the experiment on HT-1080 [7]; in the experiment with A549 [8]; in [9]) was above 50% throughout. Further, the IC50 (as a rule, the concentration at which inhibition is half-maximal) in experiment [2] stood at 10 µM; in the experiment with SW-620 [3] it was 7 µM; in the experiment with NHDF, 16.4 µM; in the experiment on MCF7 [5], 5.9 µM; in the experiment with HT-1080 [6] it was 9.9 µM; in the experiment on A549 [10], 16.4 µM.

As for `COc1ccccc1/C=C1\CCC/C(=C\c2cccc(OC)c2OC)C1=O`, the inhibition at 20 µM (in the experiment on SW-620 [1]; in the experiment on MCF7 [4]; in the experiment with HT-1080 [7]; in the experiment on A549 [8]; in experiment [9]) was above 50% each time. Besides, the IC50 in [2] is 16.6 µM; with SW-620 [3], above 20 µM; in the experiment with NHDF, 31.3 µM; in the experiment on MCF7 [5], 12 µM; with HT-1080 [6] it was 14.1 µM; in the experiment with A549 [10], above 20 µM.

With `COc1cc(/C=C2\CCC/C(=C\c3cccc(OC)c3OC)C2=O)ccc1O`, the inhibition at 20 µM (in the experiment on SW-620 [1]; in the experiment on MCF7 [4]; in the experiment with HT-1080 [7]; in the experiment with A549 [8]; in experiment [9]) was above 50% in each case. Moreover, the IC50 in experiment [2] is 10.6 µM; in the experiment on SW-620 [3], 8.6 µM; in the experiment on NHDF it was 14.3 µM; with MCF7 [5], 11.6 µM; in the experiment with HT-1080 [6], 5.9 µM; in the experiment with A549 [10], above 20 µM.

As to `COc1cccc(/C=C2\CCC/C(=C\c3cccc(Cl)c3Cl)C2=O)c1OC`, the inhibition at 20 µM (in the experiment with SW-620 [1]; in the experiment with MCF7 [4]; in the experiment on HT-1080 [7]; in the experiment with A549 [8]; in experiment [9]) was above 50% each time. Also, the 50% inhibitory concentration (IC50) in experiment [2] was 18.1 µM; in the experiment with SW-620 [3] it was 16.3 µM; with NHDF, above 50 µM; with MCF7 [5], above 20 µM; with HT-1080 [6] it was 19.3 µM; with A549 [10], above 20 µM.

For the molecule `COc1cccc(/C=C2\CCC/C(=C\c3ccc(O)c(Cl)c3)C2=O)c1OC`, the inhibition at 20 µM (in the experiment with SW-620 [1]; with MCF7 [4]; in the experiment on HT-1080 [7]; with A549 [8]; in experiment [9]) was above 50% in each case. In addition, the concentration for half-maximal inhibition (IC50) in [2] was 18.3 µM; in the experiment on SW-620 [3] it was 16.8 µM; with NHDF, 39.5 µM; in the experiment with MCF7 [5] it was 16.4 µM; in the experiment with HT-1080 [6], 14.3 µM; with A549 [10] it was above 20 µM.

As for `COc1cc(/C=C2\CCC/C(=C\c3ccc(OC)c(OC)c3)C2=O)cc(OC)c1`, the inhibition at 20 µM (in the experiment with SW-620 [1]; in the experiment on MCF7 [4]; in the experiment with HT-1080 [7]; in the experiment with A549 [8]; in [9]) was above 50% each time. For the same molecule, the IC50 in experiment [2] worked out at 3 µM; in the experiment with SW-620 [3], 2.5 µM; with NHDF it was 6.5 µM; with MCF7 [5] it was 3.9 µM; in the experiment on HT-1080 [6] it was 2.6 µM; in the experiment with A549 [10] it was 5.1 µM.

As to `COc1cccc(/C=C2\CCC/C(=C\c3ccc(O)c(O)c3)C2=O)c1OC`, the inhibition at 20 µM (in the experiment on SW-620 [1]; with MCF7 [4]; in the experiment with HT-1080 [7]; with A549 [8]; in experiment [9]) was above 50% in each case. Moreover, the half-inhibitory concentration (IC50) is 6.4 µM in experiment [2]; 6.3 µM in the experiment on SW-620 [3]; 17.9 µM in the experiment with NHDF; 4.7 µM in the experiment with MCF7 [5]; 4.7 µM in the experiment with HT-1080 [6]; above 20 µM in the experiment on A549 [10].

Consider `COc1cccc(/C=C2\CCC/C(=C\c3ccc(Cl)c(Cl)c3)C2=O)c1OC`, for which the inhibition at 20 µM (with SW-620 [1]; in the experiment with MCF7 [4]; in the experiment with HT-1080 [7]; in the experiment with A549 [8]; in [9]) was above 50% throughout. Also, the concentration for half-maximal inhibition (IC50) in [2] was 12.1 µM; with SW-620 [3], 10 µM; with NHDF, 25.5 µM; in the experiment with MCF7 [5] it was 9 µM; in the experiment with HT-1080 [6], 10.8 µM; in the experiment with A549 [10] it was above 20 µM.

As to `COc1cccc(/C=C2\CCC/C(=C\c3ccccc3Cl)C2=O)c1OC`, the inhibition at 20 µM (in the experiment on SW-620 [1]; in the experiment with MCF7 [4]; in the experiment on HT-1080 [7]; with A549 [8]; in experiment [9]) was above 50% each time. Also, the IC50 in [2] was 12 µM; in the experiment on SW-620 [3], 10.3 µM; with NHDF it was 44.2 µM; in the experiment with MCF7 [5], 11.3 µM; in the experiment with HT-1080 [6], 11.7 µM; in the experiment on A549 [10], above 20 µM.

Turning to `COc1cccc(/C=C2\CCC/C(=C\c3ccccc3Br)C2=O)c1OC`, the inhibition at 20 µM (in the experiment with SW-620 [1]; in the experiment with MCF7 [4]; with HT-1080 [7]; in the experiment with A549 [8]; in experiment [9]) was above 50% in each case. Moreover, the IC50 in [2] was 10.8 µM; in the experiment on SW-620 [3], 12.1 µM; in the experiment with NHDF, above 50 µM; with MCF7 [5], 9.7 µM; in the experiment on HT-1080 [6], 10.8 µM; with A549 [10] it was above 20 µM.
